Data set [1] has as its target Mitogen-activated protein kinase 14 (Homo sapiens) (UniProt Q16539). Put plainly: Inhibition of p38alpha MAPK assessed as residual activity at 10 uM relative to control. The gist of the method: (§1)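 Radioactivity-based enzymatic kinase assays run across a 124-kinase profiling panel (Dundee), reporting the remaining kinase activity relative to a control.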
The target of data set [2] is Leucine-rich repeat serine/threonine-protein kinase 2 (Homo sapiens, UniProt Q5S007). Nature of the data set: Inhibition of wild type LRRK2 phosphorylation at Ser910 in human lymphoblastoid cells at 0.03 to 3 uM after 90 mins by Western blot analysis. The class given is cell-based. In general terms: A western blot detects proteins with antibodies after separation by electrophoresis.

For data set [3], the target named is Dual specificity mitogen-activated protein kinase kinase 2 (Homo sapiens) (UniProt P36507). Put plainly: Inhibition of MKK2 assessed as residual activity at 10 uM relative to control.
The test system of data set [4] is Mus musculus. Put plainly: Inhibition of LRRK2 phosphorylation at Ser935 in C57BL/6 mouse kidney at 10 mg/kg, po administered for 8 hrs followed by 2 hrs dosing. The class given is functional, organism-based. The arrangement: dose 10 mg/kg. The gist of the method: (§2)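 Mice were dosed by oral gavage at 10 or 50 mg/kg. Brain, spleen and kidney were collected. Endogenous LRRK2 was resolved by SDS–PAGE and blotted with phospho-specific antibodies to Ser910 and Ser935 and with an antibody to total LRRK2.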

In data set [5] the target is Serine/threonine-protein kinase TBK1 (Homo sapiens) (UniProt Q9UHD2). Put plainly: Inhibition of TBK1 assessed as residual activity at 1 uM relative to control.
Data set [6] has as its target Mitogen-activated protein kinase 14 (Homo sapiens) (UniProt Q16539). Put plainly: Inhibition of p38alpha MAPK assessed as residual activity at 1 uM relative to control. The gist of the method: as §1
The target of data set [7] is Receptor tyrosine-protein kinase erbB-4 (Homo sapiens) (UniProt Q15303). Nature of the data set: Inhibition of HER4 assessed as residual activity at 1 uM relative to control. The gist of the method: (§3)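 Standard radioactivity-based enzymatic assays were run across a 124-kinase panel (Dundee profiling), with compound at 1 µM. Kinase activity was expressed relative to control.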

Data set [8] concerns Mus musculus. Nature of the data set: Inhibition of LRRK2 phosphorylation at Ser910 in C57BL/6 mouse spleen at 10 mg/kg, po administered for 8 hrs followed by 2 hrs dosing. The class given is functional, organism-based. The arrangement: dose 10 mg/kg. A digest of the protocol: as §2
The subject of data set [9] is Brain. Nature of the data set: AUClast in Swiss albino mouse brain at 10 mg/kg, po. The settings on record: in vivo. Also noted: time 0 - last, dose 10 mg/kg, route oral. The class given is ADME, organism-based. The gist of the method:
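Male Swiss Albino mice were given a single dose, either intravenous at 1 mg/kg or oral at 10 mg/kg. AUClast was measured in plasma and in brain. Half-life, plasma clearance, volume of distribution and oral bioavailability were derived from the plasma data.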

The subject of data set [10] is Mus musculus. Put plainly: Inhibition of LRRK2 phosphorylation at Ser910 in C57BL/6 mouse kidney at 50 mg/kg, po administered for 8 hrs followed by 2 hrs dosing. It is filed as functional, organism-based. Also noted: dose 50 mg/kg. The gist of the method: as §2
The target in data set [11] is Serine/threonine-protein kinase PAK 5 (Homo sapiens) (UniProt Q9P286). Nature of the data set: Inhibition of PAK5 assessed as residual activity at 1 uM relative to control.
A short description of data set [12]: Inhibition of CK1 assessed as residual activity at 1 uM relative to control.
Data set [13] concerns the target Death-associated protein kinase 1 (Homo sapiens) (UniProt P53355). Nature of the data set: Inhibition of DAPK1 assessed as residual activity at 1 uM relative to control. The gist of the method:
as §3

Data set [14] deals with Receptor-interacting serine/threonine-protein kinase 2 (Homo sapiens) (UniProt O43353). Nature of the data set: Inhibition of RIPK2 assessed as residual activity at 10 uM relative to control.
Data set [15] concerns the target Insulin receptor-related protein (Homo sapiens) (UniProt P14616). Nature of the data set: Inhibition of IRR assessed as residual activity at 1 uM relative to control.

These results are taken from ChEMBL document CHEMBL2010643 (Bioorg Med Chem Lett, 2012).

Active and inactive are the calls of the source. The calls are words filed in the database; no cut-off is given here.

Chain of Mitogen-activated protein kinase 14 (Homo sapiens) (Q16539 whole entry): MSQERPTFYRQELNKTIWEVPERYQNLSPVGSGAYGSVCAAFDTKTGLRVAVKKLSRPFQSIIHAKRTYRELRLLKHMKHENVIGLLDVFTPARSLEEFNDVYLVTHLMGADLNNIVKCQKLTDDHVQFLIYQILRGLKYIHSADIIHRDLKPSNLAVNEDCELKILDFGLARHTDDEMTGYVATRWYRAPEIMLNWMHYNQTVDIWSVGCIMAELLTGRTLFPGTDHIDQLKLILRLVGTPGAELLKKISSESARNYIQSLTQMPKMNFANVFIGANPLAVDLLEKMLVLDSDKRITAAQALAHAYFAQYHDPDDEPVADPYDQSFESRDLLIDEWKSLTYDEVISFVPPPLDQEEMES
Chain of Serine/threonine-protein kinase TBK1 (Homo sapiens) (Q9UHD2 whole entry): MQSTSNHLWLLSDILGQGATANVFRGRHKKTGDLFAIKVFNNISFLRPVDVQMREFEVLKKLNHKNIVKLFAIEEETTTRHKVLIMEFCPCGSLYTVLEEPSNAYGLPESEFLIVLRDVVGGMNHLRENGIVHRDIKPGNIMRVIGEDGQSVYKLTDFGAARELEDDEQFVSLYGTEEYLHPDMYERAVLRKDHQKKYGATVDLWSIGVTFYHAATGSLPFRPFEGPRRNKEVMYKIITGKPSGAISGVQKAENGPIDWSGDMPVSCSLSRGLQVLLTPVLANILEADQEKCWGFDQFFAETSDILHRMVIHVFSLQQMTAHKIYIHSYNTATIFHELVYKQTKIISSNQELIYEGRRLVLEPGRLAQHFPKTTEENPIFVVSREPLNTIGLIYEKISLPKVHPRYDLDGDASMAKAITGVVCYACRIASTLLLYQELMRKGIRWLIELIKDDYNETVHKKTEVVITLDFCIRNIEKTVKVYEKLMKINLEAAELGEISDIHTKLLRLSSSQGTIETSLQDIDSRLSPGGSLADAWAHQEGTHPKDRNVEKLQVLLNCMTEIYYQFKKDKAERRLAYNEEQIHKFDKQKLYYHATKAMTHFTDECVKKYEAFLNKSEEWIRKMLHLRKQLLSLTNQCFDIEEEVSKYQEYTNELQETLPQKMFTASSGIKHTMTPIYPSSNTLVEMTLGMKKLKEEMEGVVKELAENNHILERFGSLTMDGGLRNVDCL
Chain of Death-associated protein kinase 1 (Homo sapiens) (P53355 whole entry, looked up): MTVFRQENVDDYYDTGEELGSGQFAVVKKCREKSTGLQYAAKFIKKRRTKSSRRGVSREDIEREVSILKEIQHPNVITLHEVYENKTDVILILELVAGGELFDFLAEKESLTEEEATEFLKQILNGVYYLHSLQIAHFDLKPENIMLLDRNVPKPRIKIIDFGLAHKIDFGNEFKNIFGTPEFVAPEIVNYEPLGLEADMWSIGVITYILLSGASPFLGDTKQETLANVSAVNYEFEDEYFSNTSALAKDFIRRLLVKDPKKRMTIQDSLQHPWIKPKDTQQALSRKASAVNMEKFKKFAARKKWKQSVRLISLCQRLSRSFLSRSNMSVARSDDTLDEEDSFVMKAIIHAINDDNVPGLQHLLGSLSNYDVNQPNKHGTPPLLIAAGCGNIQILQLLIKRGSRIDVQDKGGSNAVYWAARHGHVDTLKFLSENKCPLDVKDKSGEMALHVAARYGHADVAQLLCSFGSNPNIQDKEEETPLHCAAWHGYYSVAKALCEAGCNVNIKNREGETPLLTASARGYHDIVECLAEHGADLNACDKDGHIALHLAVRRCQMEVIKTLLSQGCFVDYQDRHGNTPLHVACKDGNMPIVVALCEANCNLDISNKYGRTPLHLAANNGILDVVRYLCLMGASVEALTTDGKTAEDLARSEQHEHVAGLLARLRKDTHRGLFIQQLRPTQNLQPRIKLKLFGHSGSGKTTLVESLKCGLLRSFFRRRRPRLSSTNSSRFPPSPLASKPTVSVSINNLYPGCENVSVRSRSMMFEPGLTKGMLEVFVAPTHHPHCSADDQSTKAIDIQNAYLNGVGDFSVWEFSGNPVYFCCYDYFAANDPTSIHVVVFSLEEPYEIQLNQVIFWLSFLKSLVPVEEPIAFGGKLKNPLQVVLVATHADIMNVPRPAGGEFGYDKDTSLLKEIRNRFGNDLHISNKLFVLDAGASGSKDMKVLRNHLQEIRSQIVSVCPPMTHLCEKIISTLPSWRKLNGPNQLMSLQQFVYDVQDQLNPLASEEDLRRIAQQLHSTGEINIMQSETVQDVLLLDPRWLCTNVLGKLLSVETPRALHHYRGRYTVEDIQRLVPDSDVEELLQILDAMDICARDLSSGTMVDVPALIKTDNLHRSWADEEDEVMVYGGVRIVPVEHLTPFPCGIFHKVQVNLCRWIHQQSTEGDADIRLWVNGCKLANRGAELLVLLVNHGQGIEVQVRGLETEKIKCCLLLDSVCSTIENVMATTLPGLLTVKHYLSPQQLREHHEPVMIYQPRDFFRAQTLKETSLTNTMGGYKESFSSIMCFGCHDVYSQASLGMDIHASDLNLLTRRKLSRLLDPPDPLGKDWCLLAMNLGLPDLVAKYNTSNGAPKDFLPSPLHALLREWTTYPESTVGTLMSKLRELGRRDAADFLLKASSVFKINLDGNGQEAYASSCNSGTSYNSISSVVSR
Chain of Receptor tyrosine-protein kinase erbB-4 (Homo sapiens) (Q15303 whole entry): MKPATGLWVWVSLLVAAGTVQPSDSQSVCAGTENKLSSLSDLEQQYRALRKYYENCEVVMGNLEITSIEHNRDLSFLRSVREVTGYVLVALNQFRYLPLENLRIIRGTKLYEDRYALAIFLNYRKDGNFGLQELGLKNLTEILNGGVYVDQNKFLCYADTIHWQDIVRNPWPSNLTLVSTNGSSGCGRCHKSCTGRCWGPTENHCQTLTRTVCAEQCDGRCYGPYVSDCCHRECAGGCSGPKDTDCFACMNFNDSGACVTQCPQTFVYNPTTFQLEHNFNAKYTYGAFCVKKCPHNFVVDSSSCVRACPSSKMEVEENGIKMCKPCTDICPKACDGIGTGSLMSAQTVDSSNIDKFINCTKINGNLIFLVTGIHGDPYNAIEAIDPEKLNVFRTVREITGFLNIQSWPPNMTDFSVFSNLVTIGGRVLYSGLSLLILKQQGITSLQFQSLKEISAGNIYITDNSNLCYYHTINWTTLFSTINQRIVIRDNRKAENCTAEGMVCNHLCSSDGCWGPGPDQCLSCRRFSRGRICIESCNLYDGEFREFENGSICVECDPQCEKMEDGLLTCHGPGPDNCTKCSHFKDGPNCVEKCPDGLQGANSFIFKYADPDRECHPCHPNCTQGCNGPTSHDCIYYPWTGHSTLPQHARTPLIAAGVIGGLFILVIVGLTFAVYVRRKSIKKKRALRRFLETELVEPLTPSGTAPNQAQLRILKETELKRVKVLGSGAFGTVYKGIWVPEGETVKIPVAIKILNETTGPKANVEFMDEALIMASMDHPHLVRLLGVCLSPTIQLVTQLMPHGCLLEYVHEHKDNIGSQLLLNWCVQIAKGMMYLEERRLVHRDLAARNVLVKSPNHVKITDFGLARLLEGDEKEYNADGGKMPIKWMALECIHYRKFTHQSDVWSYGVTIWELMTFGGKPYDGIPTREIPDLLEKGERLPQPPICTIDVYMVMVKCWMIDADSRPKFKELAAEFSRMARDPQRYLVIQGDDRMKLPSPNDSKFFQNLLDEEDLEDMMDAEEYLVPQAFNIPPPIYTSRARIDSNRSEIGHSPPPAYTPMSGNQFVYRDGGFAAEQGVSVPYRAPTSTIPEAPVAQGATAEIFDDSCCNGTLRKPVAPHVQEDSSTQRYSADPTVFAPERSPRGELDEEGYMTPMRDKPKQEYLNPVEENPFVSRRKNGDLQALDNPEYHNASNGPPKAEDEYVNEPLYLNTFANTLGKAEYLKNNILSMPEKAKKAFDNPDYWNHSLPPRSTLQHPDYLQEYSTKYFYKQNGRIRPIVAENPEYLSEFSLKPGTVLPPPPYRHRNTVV
Chain of Receptor-interacting serine/threonine-protein kinase 2 (Homo sapiens) (O43353 whole entry): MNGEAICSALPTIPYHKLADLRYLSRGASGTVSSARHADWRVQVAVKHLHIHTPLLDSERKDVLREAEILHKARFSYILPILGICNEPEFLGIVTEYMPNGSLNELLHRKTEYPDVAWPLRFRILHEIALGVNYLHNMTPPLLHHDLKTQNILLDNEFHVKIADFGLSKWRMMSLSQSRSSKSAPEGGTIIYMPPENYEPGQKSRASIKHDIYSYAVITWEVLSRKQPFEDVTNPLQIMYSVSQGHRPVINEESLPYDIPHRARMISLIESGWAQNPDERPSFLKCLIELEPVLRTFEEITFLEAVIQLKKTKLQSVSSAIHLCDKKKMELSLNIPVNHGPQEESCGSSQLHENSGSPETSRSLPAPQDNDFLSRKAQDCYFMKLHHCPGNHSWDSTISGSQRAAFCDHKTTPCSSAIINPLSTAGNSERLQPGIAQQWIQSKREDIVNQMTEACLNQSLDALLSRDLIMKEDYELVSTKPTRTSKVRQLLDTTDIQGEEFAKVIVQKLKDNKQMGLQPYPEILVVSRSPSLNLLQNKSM
Chain of Dual specificity mitogen-activated protein kinase kinase 2 (Homo sapiens) (P36507 whole entry): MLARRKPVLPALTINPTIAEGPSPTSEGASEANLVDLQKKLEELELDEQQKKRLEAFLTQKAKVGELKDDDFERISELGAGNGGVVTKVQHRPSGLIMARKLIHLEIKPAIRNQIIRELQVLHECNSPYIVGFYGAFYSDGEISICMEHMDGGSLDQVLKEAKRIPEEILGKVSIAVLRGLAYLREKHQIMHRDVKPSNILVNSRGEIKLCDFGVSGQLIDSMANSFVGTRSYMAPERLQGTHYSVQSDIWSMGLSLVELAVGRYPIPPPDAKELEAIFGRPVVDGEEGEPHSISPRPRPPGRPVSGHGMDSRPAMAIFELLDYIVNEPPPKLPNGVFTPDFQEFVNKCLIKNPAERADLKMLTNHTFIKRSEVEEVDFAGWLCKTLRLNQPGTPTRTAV

On to `COc1cc(N2CCC(N3CCN(C)CC3)CC2)ccc1Nc1ncc(Cl)c(Nc2ccccc2S(=O)(=O)C(C)C)n1` [TAE-684], for which the Activity in [1] stood at 79%; in [3], 30%; in [5] it was 93%; in data set [6], 88%; in data set [7], 36%; in data set [11], 66%. Also, the Activity in [12] came to 102%; in data set [13] it was 98%; in [14], 59%; in [15], 98%. The inhibition result in data set [2], in data set [4], in data set [8] and in data set [10] was “Active” throughout. The same compound showed an AUClast in data set [9] of 14430 ng·h/mL.
